CHO parental Ca – counter-screen for OX1R antagonists: effect in parental CHO cells. parental CHO-K1, ATP-induced calcium, Fluo-8 fluorescence. inhibition, % at 5.6 µM. 330,000 compounds, 0.63% hits;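 active = inhibition above that plate's mean sample inhibition plus 3 SD, cut at about 26% in these data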;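 also: 0% = ATP-challenged DMSO wells and 100% = DMSO wells without ATP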
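Test system: untransfected parental CHO cell line. Compound: one dose, 5.6 µM nominal. Detection: intracellular calcium via Fluo-8 no-wash fluorescent dye. Measure: % inhibition. Benchmarks: ATP-challenged DMSO wells low, unchallenged DMSO wells high.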
OX1R antag-1 – human HCRTR1 antagonism. O43613. CHO/OX1R cells, Fluo-8 calcium fluorescence, orexin A. inhibition, % at 5 µM. 330,000 compounds, 0.43% hits;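 active = inhibition above its plate's threshold, mean inhibition of all tested compounds on the plate plus 3 SD, cut at about 37% in these data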;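 also: 0% = orexin A challenge wells and 100% = SB-334867-A antagonist wells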
GPR7 antag – antagonists of human GPR7 (neuropeptides B/W receptor 1); P48145; GPR7-expressing cells, fluorescence antagonist assay; inhibition, % at 4.4 µM; 290,000 compounds, 1.1% hits; AID 1861; in the data active = inhibition above about 16%, passing the limit was not always enough;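 also: cells stimulated with the agonist NPW; 0% = agonist with vehicle and 100% = vehicle without agonist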
Target sequence (P48145 whole entry, looked up): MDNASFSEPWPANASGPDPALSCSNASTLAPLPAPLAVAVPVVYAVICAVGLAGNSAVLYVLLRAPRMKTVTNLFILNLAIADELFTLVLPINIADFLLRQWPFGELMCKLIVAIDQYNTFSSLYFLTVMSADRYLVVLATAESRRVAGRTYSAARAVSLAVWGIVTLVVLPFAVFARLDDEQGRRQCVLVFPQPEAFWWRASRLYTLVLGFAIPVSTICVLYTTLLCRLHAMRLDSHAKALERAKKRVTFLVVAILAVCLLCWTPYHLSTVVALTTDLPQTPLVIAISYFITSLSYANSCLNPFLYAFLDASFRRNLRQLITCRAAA
TAAR1 ag – human TAAR1 agonism | Q96RJ0 | CHO RD-HGA16 TAAR1, Fluo-8 calcium fluorescence; vehicle wells 0%, saturating PEA agonist 100% | activation, % at 3 µM | 360,000 compounds, 0.99% hits | AID 624467;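 active = activation above the mean activation of all test compounds in the run plus 3 SD, cut at about 38% in these data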
Target sequence (Q96RJ0 whole entry, looked up): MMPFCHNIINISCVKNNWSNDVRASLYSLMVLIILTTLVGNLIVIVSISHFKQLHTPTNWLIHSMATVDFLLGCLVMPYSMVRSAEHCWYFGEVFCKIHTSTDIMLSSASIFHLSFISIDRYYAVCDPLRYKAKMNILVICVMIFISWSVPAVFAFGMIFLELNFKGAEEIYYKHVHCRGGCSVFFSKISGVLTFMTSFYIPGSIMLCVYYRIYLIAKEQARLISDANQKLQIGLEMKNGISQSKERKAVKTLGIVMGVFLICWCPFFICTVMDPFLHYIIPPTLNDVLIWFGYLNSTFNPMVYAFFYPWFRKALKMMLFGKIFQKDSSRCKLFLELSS
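System: CHO RD-HGA16 cells carrying human TAAR1 plus Gα16; Incubation: 17-24 h seeding, 75 min 37 °C dye, 30 min RT; Measured by: Fluo-8 fluorescence, 5 s baseline then 140 s kinetic read; Control set: DMSO and PEA EC100; Replication: single well for each compound.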
TAAR1 antagonist – antagonists of human TAAR1; CHO RD-HGA16 TAAR1, Fluo-8 calcium fluorescence, antagonist; inhibition, % at 3 µM; 360,000 compounds, 1.5% hits; AID 624466;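 active = inhibition above a per-plate cutoff, the mean inhibition of test compounds on that plate plus 3 SD, cut at about 49% in these data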;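 also: 0% = DMSO plus EC80 beta-PEA response and 100% = DMSO alone without agonist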
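Assay system: CHO-derived RD-HGA16 cells stably expressing human TAAR1 plus Gα16. Timing: 140 s kinetic read after compound, 140 s after agonist. Technique: kinetic Fluo-8 calcium fluorescence measurement. Measure: % inhibition of agonist calcium response.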
OX1R antag-2 – OX1R (human) antagonism; AID 485270; O43613; OX1R-expressing cells, FRET antagonist read-out; 330,000 compounds, 1.8% hits; inhibition, % at 6.6 µM; in the data active = inhibition mostly above about 38%, no sharp cut-off; inactive = mostly below about 40%;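 also: 0% = agonist challenge alone and 100% = reference antagonist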
TAAR1 nonsel count – nonselective antagonism, TAAR1 counter-screen; shares compounds with TAAR1 antagonist; counterscreen cell line, calcium fluorescence, antagonist mode; inhibition, % at 3 µM; 2,400 compounds, 77% hits; AID 651780; in the data active = inhibition above about 22%;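 also: CHO-Ga16 host cells stimulated with ATP at an EC80 level; 0% = agonist EC80 plus vehicle and 100% = vehicle without agonist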
TAAR1 antag conf – confirmation of human TAAR1 antagonists; shares compounds with TAAR1 antagonist; TAAR1-expressing cells, fluorescence antagonist read-out; inhibition, % at 3 µM; 2,400 compounds, 40% hits; AID 651785; in the data active = inhibition above about 49%;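 also: CHO-Ga16 host cells challenged with agonist PEA near its EC80; 0% = agonist at EC80 plus vehicle and 100% = vehicle with no agonist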
Ga16 nonsel ag – nonselective Ga16 agonism, counter-screen | shares compounds with TAAR1 antagonist | Ga16-expressing cells, calcium fluorescence, agonist counterscreen | activation, % at 3 µM | 2,400 compounds, 18% hits | AID 651953; in the data active = activation above about 12%;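 also: 0% = vehicle wells and 100% = saturating stimulus response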
TAAR1 ag counter – counter-screen for human TAAR1 antagonists: TAAR1 agonists; shares compounds with TAAR1 antagonist; hTAAR1 cell line, fluorescence activation, agonist mode; activation, % at 3 µM; 2,400 compounds, 2% hits; in the data active = activation above about 37%;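 also: CHO cells stably expressing TAAR1 with calcium dye readout; 0% = DMSO vehicle and 100% = full agonist response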
The depositor's hits bear a star; · = not tested or not shown. An excerpt weighted towards active compounds, which were near 4.5% of everything screened.

SMILES	CHO parental Ca	OX1R antag-1	GPR7 antag	TAAR1 ag	TAAR1 antagonist	OX1R antag-2	TAAR1 nonsel count	TAAR1 antag conf	Ga16 nonsel ag	TAAR1 ag counter
CC(NC(=O)COC(=O)c1cccc(S(=O)(=O)N2CCCC2)c1)c1ccccc1 (stereo not drawn)	-13.7	-17.5	·	1.2	-11.4	7.7	·	·	·	·
CC(C)(C)c1ccc(C(=O)OCCNC(=O)c2c(Cl)nc3ccccn23)cc1	-26.0	-14.3	-0.8	26.1	73.2*	16.8	29.3*	48.4	10.3	15.3
O=C(c1cnc(Cc2c[nH]c3ccccc23)c(I)c1)N1CCOCC1	·	·	·	2.7	4.2	·	·	·	·	·
CNC(=O)C[C@@H]1CC[C@@H]2[C@H](COC[C@H](O)CN2S(=O)(=O)c2ccccc2Cl)O1	·	·	·	2.6	-13.8	·	·	·	·	·
CCOC(=O)COc1ccc2c(c1)C(=O)CC1(CCN(C(C)=O)CC1)O2	-11.7	-11.8	5.0	13.4	1.2	7.0	·	·	·	·
Cc1cc(C)c(C)c(S(=O)(=O)N2CCC(C(=O)N(C)Cc3nc4ccccc4c(=O)[nH]3)CC2)c1C	·	·	·	33.7	59.4*	·	27.5*	43.3	8.1	11.7
COc1cc(/C=N\NC(=O)c2cccnc2)ccc1OC(=O)c1ccccc1Cl	-14.2	-9.7	-17.4	11.7	54.1*	17.7	27.9*	34.8	15.7*	20.2
OC(c1ccc(-c2ccccc2)cc1)c1ncc(-c2ccc(F)cc2)[nH]1 (stereo not drawn)	·	·	·	3.4	-9.5	·	·	·	·	·
COCCOC(=O)c1c(C)n(C)c2ccc(OC(=O)c3ccccc3OC)cc12	-11.5	-28.3	-12.1	11.7	52.8*	8.7	26.2*	44.9	9.3	7.5
CCOC(=O)CCCSc1nnc(CCCCCN2C(=O)c3cccc4cccc(c34)C2=O)o1	-2.5	-27.5	-6.0	5.8	57.8*	41.2	37.0*	48.2	7.6	3.6
CCS(=O)(=O)c1ccc(-c2csc(-c3ccccc3)n2)c(Cl)c1Cl	-13.4	-29.8	24.4	13.8	67.7*	19.0	23.6*	24.2	2.3	4.8
Cc1ccccc1NC(=O)Cc1nc(CSc2nnc(-c3ccc4c(c3)OCO4)o2)cs1	-9.5	-7.9	6.8	15.4	55.0*	34.8	25.3*	36.9	8.2	4.6
CC(=O)c1cccc(NC(=O)CSc2ccc(-c3ccc4c(c3)OCO4)nn2)c1	-3.5	-21.8	-7.6	4.7	54.0*	38.5	27.4*	35.1	7.9	5.8
C=CCN(C(=O)C1CC(=O)N(C2CCCC2)C1)c1nc(-c2ccc(S(C)(=O)=O)cc2)cs1 (stereo not drawn)	0.7	-9.4	·	32.9	78.2*	13.9	37.9*	64.5*	18.2*	29.7
COCCN(CC(=O)Nc1cccc(C)c1C)C(=O)c1cc(-c2ccncc2)nc2ccccc12	-44.7	-38.0	·	18.3	74.3*	2.3	31.3*	55.9*	7.2	6.2
O=C(C(=O)N1CCC(CNC(=O)c2cccs2)CC1)c1cc2ccccc2o1	·	·	·	0.0	-8.4	·	·	·	·	·
COc1ccc(-c2ccc(SCC(=O)Nc3cccc(C(C)=O)c3)nn2)cc1OC	-9.2	-23.9	-3.3	9.6	52.7*	5.9	24.1*	26.9	5.7	1.6
O=C(Nc1cccc(S(=O)(=O)NC2=NCCCCC2)c1)c1cc(-c2ccccc2)nc2ccccc12	-22.4	-24.8	-2.9	18.6	63.5*	0.4	28.2*	49.7*	10.3	6.2
O=C(COc1ccccc1)N/N=C/c1ccc([N+](=O)[O-])o1	0.0	-7.5	-6.2	2.0	4.6	53.1	·	·	·	·
CC(=O)c1c(C)[nH]c(C(=O)Nc2nc(-c3ccc(-c4ccccc4)cc3)cs2)c1C	25.9	30.1	-12.4	28.8	92.8*	13.6	70.9*	96.7*	26.5*	37.5*
CCOC(=O)Cc1csc(NC(=O)CSc2nnnn2-c2ccc(CC)cc2)n1	21.5	-22.2	-7.6	0.7	5.0	19.9	·	·	·	·
COc1cccc(NC(=O)Cn2nnc(C(=O)NCCc3ccccc3)c2N)c1	-11.2	-24.8	-2.6	8.5	-26.2	-2.6	·	·	·	·
CCc1nc2c(OCc3ccc(F)cc3)cccn2c1N(C)C(=O)COc1ccccc1	·	·	·	2.0	-20.2	·	·	·	·	·
CC(=O)C1=CCC(c2ccc(C)cc2)N(S(=O)(=O)c2ccc(Cl)cc2)C1 (stereo not drawn)	·	·	·	3.1	21.1	·	·	·	·	·
O=C(c1cc(-c2cccc3ccccc23)nc2ccccc12)N1CCN(CCO)CC1	-16.0	-29.4	·	16.4	53.9*	7.0	27.7*	43.5	8.7	9.9
SMILES	CHO parental Ca	OX1R antag-1	GPR7 antag	TAAR1 ag	TAAR1 antagonist	OX1R antag-2	TAAR1 nonsel count	TAAR1 antag conf	Ga16 nonsel ag	TAAR1 ag counter
NS(=O)(=O)c1cccc(NC(=O)CSc2nnc(NC3CC3)s2)c1	·	·	·	4.8	0.9	·	·	·	·	·
COc1ccc(CCNc2oc(COc3ccccc3Cl)nc2C#N)cc1OC	0.2	-8.1	-3.0	5.5	64.0*	20.3	39.2*	55.5*	7.6	2.5
Cc1ccc(C(=O)Nc2ccc3cn[nH]c3c2)cc1S(=O)(=O)N1CCOCC1	-13.3	-4.9	-11.5	12.1	61.5*	8.5	30.7*	45.9	7.0	5.7
CCN(CC(=O)Nc1ccccc1C(F)(F)F)C(=O)c1ccccc1OCc1ccc(F)cc1	·	·	·	4.6	6.6	·	·	·	·	·
N=c1c2c(ncn1Cc1ccco1)Oc1c(ccc3ccccc13)C2c1ccccc1 (stereo not drawn)	-19.6	-29.1	-3.7	0.2	57.6*	20.6	14.2	14.0	6.5	35.0
Cc1cccc(S(=O)(=O)c2c(N)n(Cc3ccco3)c3nc4ccccc4nc23)c1	-0.1	-6.5	-9.5	9.4	1.5	15.5	·	·	·	·
CCOc1ccc(OCCC(=O)Nc2ccccc2C(=O)NC2CC2)cc1	·	·	·	1.3	9.5	·	·	·	·	·
COc1cccc(CN(C)C(=O)c2cc(-c3cccs3)nc3ccccc23)c1	-25.6	-24.1	-5.1	9.9	76.1*	36.4	35.3*	58.3*	10.3	12.6
O=C(Oc1ccc(/C=N/NC(=O)c2ccccc2O)cc1)c1ccccc1	-2.7	7.2	-4.7	9.8	74.1*	9.0	37.7*	68.4*	7.6	9.7
CN(C)C/C=C(\c1ccc(Br)cc1)c1cccnc1	-13.0	-15.8	·	5.8	-17.3	17.8	·	·	·	·
O=C(Nc1cccc(Cl)c1Cl)c1ccc(-c2ccccc2)cc1	-5.6	-29.1	-13.1	15.4	60.1*	14.3	35.1*	89.8*	9.1	12.2

Bioassay records (PubChem)
